Test results reported in ChEMBL document CHEMBL5055628, “Anticancer properties of indole derivatives as IsoCombretastatin A-4 analogues” (Eur J Med Chem, 2021).
Activity calls are given as the source filed them. The calls are words filed in the database; no cut-off is given here.

How the values were obtained:
MDA-MB-231 = assay: Cytotoxicity against human MDA-MB-231 cells assessed as inhibition of cell growth measured after 72 hrs by CellTiter-Glo reagent based luminescence assay; format: functional; conditions: MDA-MB-231, 72 h
Outline: (§1)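 Cells seeded at 3 × 10³/well and grown 24 h. A549, MDA-MB231, K562 and K562R (doxorubicin-resistant) were in RPMI 1640; MiaPaCa2 and HT29 in DMEM (4.5 g/L glucose); all media had 10% FCS and 1% glutamine, at 37 °C and 5% CO₂. Cells got 10 final concentrations by serial dilution, with vehicle controls, for 72 h. CellTiter-Glo luminescence was read after 15 min. Triplicate runs; IC50 from four- or five-parameter logistic fits.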

K562 [1] = assay: Cytotoxicity against human K562 cells assessed as inhibition of cell growth measured after 72 hrs by CellTiter-Glo reagent based luminescence assay; format: functional; conditions: K562, 72 h; outline: as §1
A549 = assay: Cytotoxicity against human A549 cells assessed as inhibition of cell growth measured after 72 hrs by CellTiter-Glo reagent based luminescence assay; format: functional; conditions: A549, 72 h; outline: as §1
[2] = Drug metabolism in rat liver microsomes assessed as O-demethylated metabolite formation measured after 96 hrs by ESI-HRMS assay; format: ADME, Microsome
Outline: (§2)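 Rat or human liver microsomes at 1 mg/mL final protein in 10 mM buffer, pH 7.4, prewarmed to 37 °C with an NADPH-generating system (0.6 mM NADP, 6.4 mM glucose-6-phosphate, 2 U/mL G6P dehydrogenase). Substrate 100 μM final; shaken at 37 °C. Triplicate aliquots taken at 0–96 h (up to 144 h), ethyl acetate quench with internal standard, then HPLC-MS/MS (positive ESI, m/z 150–450, CID).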

MIA PaCa-2 = assay: Cytotoxicity against human MIA PaCa-2 cells assessed as inhibition of cell growth measured after 72 hrs by CellTiter-Glo reagent based luminescence assay; format: functional; conditions: MIA PaCa-2, 72 h; outline: as §1
HT-1080 = assay: Cytotoxicity against human HT-1080 cells assessed as inhibition of cell growth measured after 72 hrs by CellTiter-Glo reagent based luminescence assay; format: functional; conditions: HT-1080, 72 h
[3] = Drug metabolism in rat liver microsomes assessed as hydroxylated metabolite formation measured after 96 hrs by ESI-HRMS assay; format: ADME, Microsome
Outline: (§3)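 Compound at 100 μM final incubated at 37 °C with rat or human liver microsomes (1 mg/mL protein, 10 mM buffer pH 7.4) plus NADPH-generating system (0.6 mM NADPNa4, 6.4 mM glucose-6-phosphate, 2 U/mL G6PDH). After 96 h, ethyl acetate extraction and HPLC-MS/MS (positive ESI, m/z 150–450, collision-induced dissociation) to identify metabolites.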

HT-29 = assay: Cytotoxicity against human HT-29 cells assessed as inhibition of cell growth measured after 72 hrs by CellTiter-Glo reagent based luminescence assay; format: functional; conditions: HT-29, 72 h; outline: as §1
HCT-116 = assay: Cytotoxicity against human HCT-116 cells assessed as inhibition of cell growth measured after 72 hrs by CellTiter-Glo reagent based luminescence assay; format: functional; conditions: HCT-116, 72 h
Outline: (§4)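 Cells (HCT-116 in McCoy's 5A; U87-MG in DMEM 4.5 g/L glucose; all with 10% serum, 1% glutamine, 37 °C, 5% CO2) seeded at 3 × 10³/well, treated after 24 h with 10 final concentrations by serial dilution; vehicle controls. After 72 h, CellTiter-Glo luminescence; IC50 from four- or five-parameter logistic fit, triplicate, mean of three experiments.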

[4] = Metabolic stability in rat liver microsomes assessed as half life measured after 96 hrs by HPLC-MS/MS analysis; format: ADME, Microsome
Outline: (§5)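 Compound (100 μM final) incubated at 37 °C with rat or human liver microsomes (1 mg/mL protein, pH 7.4) and NADPH-generating system; triplicate aliquots at 0–144 h quenched with isoCA-4 internal standard and ethyl acetate, quantified by HPLC-MS/MS against calibration curves.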

K-562R [5] = assay: Cytotoxicity against human K-562R cells assessed as inhibition of cell growth measured after 72 hrs by CellTiter-Glo reagent based luminescence assay; format: functional; outline: as §1
[6] = Metabolic stability in human liver microsomes assessed as half life measured after 96 hrs by HPLC-MS/MS analysis; format: ADME, Microsome; outline: as §5
[7] = Drug metabolism in human liver microsomes assessed as hydroxylated metabolite formation measured after 96 hrs by ESI-HRMS assay; format: ADME, Microsome; outline: as §3
[8] = Drug metabolism in human liver microsomes assessed as O-demethylated metabolite formation measured after 96 hrs by ESI-HRMS assay; format: ADME, Microsome; outline: as §2
K562 [9] = assay: Induction of mitochondrial dysfunction in human K562 cells assessed as green monomer formation at 1 nM measured after 48 hrs by JC-1 staining based flow cytometry (reference value: 1.3%); format: functional
K562 [10] = assay: Induction of mitochondrial dysfunction in human K562 cells assessed as red aggregate formation at 5 nM measured after 48 hrs by JC-1 staining based flow cytometry (reference value: 98.3%); format: functional
K562 [11] = assay: Induction of mitochondrial dysfunction in human K562 cells assessed as red aggregate formation at 1 nM measured after 48 hrs by JC-1 staining based flow cytometry (reference value: 98.3%); format: functional
K-562R [12] = assay: Anticlonogenic activity against imatinib-resistant human K-562R cells assessed as reduction in number of cell colonies at 0.01 to 10 nM measured after 10 days by MTT reagent based colony formation assay; format: functional; conditions: dose 0.01-10 nM, time 10.0 day
Outline: (§6)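 10^3 K562 cells (RPMI 1640, 10% FBS) or imatinib-resistant K562IR cells (RPMI 1640 with 25 mM HEPES, 10% FCS; kept in 1 μM imatinib, washed three times before use) grown 10 days in semisolid methylcellulose medium with 10% FBS, with or without compound. Colonies stained with 1 mg/mL MTT and image-analysed; three independent experiments, mean ± SD, two-way ANOVA with Tukey test.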

[13] = Drug metabolism in human liver microsomes assessed as N-demethylated metabolite formation measured after 96 hrs by ESI-HRMS assay; format: ADME, Microsome; outline: as §3
K562 [14] = assay: Cell cycle arrest in human K562 cells assessed as accumulation of cells in G2/M phase at 0.5 nM measured after 24 hrs by PI staining based flowcytometry; format: functional
Outline: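 Exponentially growing K562 cells exposed to compound (0.5 and 1 nM) or DMSO alone for 24 h. DNA content stained with propidium iodide and cell-cycle distribution read by flow cytometry.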

K562 [15] = assay: Induction of mitochondrial dysfunction in human K562 cells assessed as red aggregate formation at 0.5 nM measured after 48 hrs by JC-1 staining based flow cytometry (reference value: 98.3%); format: functional
K562 [16] = assay: Induction of mitochondrial dysfunction in human K562 cells assessed as green monomer formation at 0.5 nM measured after 48 hrs by JC-1 staining based flow cytometry (reference value: 1.3%); format: functional
[17] = Inhibition of porcine brain tubulin polymerization incubated for 30 mins followed by cooling on ice for 10 mins and measured by UV spectrometer assay; format: tissue-based, Sus scrofa
Outline: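 Porcine brain tubulin (Shelanski isolation) in 0.1 M MES, 1.5 mM GTP, 1 mM EGTA, 1 mM β-ME, 1 mM MgCl2, pH 6.7, diluted to 1.5 mg/mL; ligand or DMSO 30 min at 20 °C, 10 min on ice. Assembly by 450 nm turbidity on 4→37 °C shift, plateau minus baseline vs no-ligand control (100%); IC50 from mono-exponential fit of ligand:tubulin ratio, three independent experiments.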

K-562R [18] = assay: Anticlonogenic activity against imatinib-resistant human K-562R cells assessed as reduction of total surface of cell colonies at 0.01 to 10 nM measured after 10 days by MTT reagent based colony formation assay; format: functional; conditions: dose 0.01-10 nM, time 10.0 day; outline: as §6
K562 [19] = assay: Induction of mitochondrial dysfunction in human K562 cells assessed as green monomer formation at 5 nM measured after 48 hrs by JC-1 staining based flow cytometry (reference value: 1.3%); format: functional
K562 [20] = assay: Induction of mitochondrial dysfunction in human K562 cells assessed as green monomer formation at 50 nM measured after 48 hrs by JC-1 staining based flow cytometry (reference value: 1.3%); format: functional
K562 [21] = assay: Anticlonogenic activity against human K562 cells assessed as reduction in total surface area of cell colonies at 0.05 to 10 nM measured after 10 days by MTT reagent based colony formation assay; format: functional; conditions: dose 0.05-10 nM, time 10.0 day; outline: as §6
K562 [22] = assay: Induction of mitochondrial dysfunction in human K562 cells assessed as red aggregate formation at 50 nM measured after 48 hrs by JC-1 staining based flow cytometry (reference value: 98.3%); format: functional
[23] = Drug metabolism in rat liver microsomes assessed as N-demethylated metabolite formation measured after 96 hrs by ESI-HRMS assay; format: ADME, Microsome; outline: as §3
K562 [24] = assay: Anticlonogenic activity against human K562 cells assessed as reduction in average size of cell colonies at 0.05 to 10 nM measured after 10 days by MTT reagent based colony formation assay; format: functional; conditions: dose 0.05-10 nM, time 10.0 day; outline: as §6
U-87 MG = assay: Cytotoxicity against human U-87 MG cells assessed as inhibition of cell growth measured after 72 hrs by CellTiter-Glo reagent based luminescence assay; format: functional, U-87MG ATCC; outline: as §4
K-562R [25] = assay: Anticlonogenic activity against imatinib-resistant human K-562R cells assessed as reduction of average size of cell colonies at 0.01 to 10 nM measured after 10 days by MTT reagent based colony formation assay; format: functional; conditions: dose 0.01-10 nM, time 10.0 day; outline: as §6
K562 [26] = assay: Induction of mitochondrial dysfunction in human K562 cells assessed as red aggregate formation at 10 nM measured after 48 hrs by JC-1 staining based flow cytometry (reference value: 98.3%); format: functional
K562 [27] = assay: Induction of mitochondrial dysfunction in human K562 cells assessed as green monomer formation at 10 nM measured after 48 hrs by JC-1 staining based flow cytometry (reference value: 1.3%); format: functional
K562 [28] = assay: Anticlonogenic activity against human K562 cells assessed as reduction in number of cell colonies at 0.05 to 10 nM measured after 10 days by MTT reagent based colony formation assay; format: functional; conditions: dose 0.05-10 nM, time 10.0 day; outline: as §6

Molecule `C=C(c1ccc(OC)c(O)c1)c1cc(OC)c(OC)c(OC)c1` has an IC50 (MDA-MB-231) of 1.98 nM, an IC50 (K562 [1]) of 4.26 nM and an IC50 (A549) of 52.7 nM. The Drug metabolism [2] was “Metabolite_Detected”, the IC50 (MIA PaCa-2) was 3.01 nM and the IC50 (HT-1080) was 0.91 nM. For the same molecule, the Drug metabolism [3] was “Metabolite_Detected”, the IC50 (HT-29) was > 100 nM and the IC50 (HCT-116) was 0.64 nM. It also gave a half-life [4] of 18 h, an IC50 (K-562R [5]) of 5.13 nM and a half-life [6] of 30 h. The Drug metabolism [7] was “Metabolite_Detected” and the Drug metabolism [8] was “Metabolite_Detected”.
In the case of `COCOCc1cc2cc(N(C)c3cc(C)nc4ccccc34)ccc2n1C`, the IC50 (HCT-116) is reported as 44.3 nM.
Work on `COc1cc(N(C)c2ccc3c(c2)cc2n3CCOC2)cc(OC)c1OC` yielded an IC50 (HCT-116) of 29.2 nM.
`C=C(c1cc(OC)c(OC)c(OC)c1)c1ccc2c(c1)cc1ccccn12` showed an IC50 (HCT-116) of 213 nM.
Molecule `CCn1c(CO)cc2cc(N(C)c3nc(C)nc4ccccc34)ccc21` has an Activity (K562 [9]) of 22.3%, an IC50 (MDA-MB-231) of 0.25 nM and an Activity (K562 [10]) of 75.8%. The IC50 (K562 [1]) was 0.26 nM, the Activity (K562 [11]) was 76.9% and the IC50 (A549) was 0.7 nM. For the same molecule, the Activity (K-562R [12]) was “Active”, the Drug metabolism [13] was “Metabolite_Detected” and the Activity (K562 [14]) was “Active”. For the same molecule, the Activity (K562 [15]) was 77.6%, the IC50 (MIA PaCa-2) was 0.09 nM and the Activity (K562 [16]) was 21.3%. For the same molecule, the IC50 [17] was 1900 nM, the IC50 (HT-1080) was 0.08 nM and the Drug metabolism [3] was “Metabolite_Detected”. For the same molecule, the Activity (K-562R [18]) was “Active”, the Activity (K562 [19]) was 23.1% and the IC50 (HT-29) was 0.84 nM. For the same molecule, the IC50 (HCT-116) was 0.08 nM, the half-life [4] was 140 h and the Activity (K562 [20]) was 39.2%. For the same molecule, the IC50 (K-562R [5]) was 0.1 nM, the Activity (K562 [21]) was “Active” and the Activity (K562 [22]) was 60%. For the same molecule, the Drug metabolism [23] was “Metabolite_Detected”, the Activity (K562 [24]) was “Active” and the half-life [6] was 145 h. The IC50 (U-87 MG) was 0.51 nM, the Activity (K-562R [25]) was “Active” and the Activity (K562 [26]) was 68.1%. For the same molecule, the Drug metabolism [7] was “Metabolite_Detected”, the Activity (K562 [27]) was 31.2% and the Activity (K562 [28]) was “Active”.
For `CCn1c(CO)cc2cc(N(C)c3cc(C)nc4ccccc34)ccc21`, the IC50 (HCT-116) was 21.6 nM.
`COc1cc(N(C)c2ccc3c(c2)cc2n3CC=CC2)cc(OC)c1OC` gave an IC50 (HCT-116) of 959 nM.
Work on `Cc1cc(N(C)c2ccc3c(c2)cc2n3CCOC2)c2ccccc2n1` yielded an IC50 (HCT-116) of 3.22 nM.
With `C=C(c1cc(OC)c(OC)c(OC)c1)c1ccc2c(c1)cc(COC)n2C` the IC50 (HCT-116) was 72.4 nM.
`C=C(c1cc(OC)c(OC)c(OC)c1)c1ccc2c(c1)cc(CO)n2C` showed an IC50 (HCT-116) of 2.12 nM.
With `COCc1cc2cc(N(C)c3cc(C)nc4ccccc34)ccc2n1C` the IC50 (HCT-116) was 10.2 nM.
`CCn1c(CO)cc2cc(N(C)c3cc(OC)c(OC)c(OC)c3)ccc21` showed an IC50 (HCT-116) of 987 nM.
`Cc1nc(N(C)c2ccc3c(c2)cc2ccccn23)c2ccccc2n1` showed an IC50 (HCT-116) of 6.87 nM.
